Columns and labels:
Plasmodium berghei [1] = test: Antimalarial activity against Plasmodium berghei ANKA infected in C57BL/6 mouse assessed as host survival at 100 mg/kg, po administered 24 hrs post-infection (reference value: 6.8 days); type: functional
Plasmodium falciparum = test: Antimalarial activity against Plasmodium falciparum NF54; type: functional, organism-based
Mus musculus = test: Toxicity in Plasmodium berghei ANKA infected C57BL/6 mouse assessed as effect on longevity at 100 mg/kg, po administered 24 hrs post-infection measured after 3 days; type: organism-based; parameters: dose 100 mg/kg, route oral; settings: in vivo, 72 h
Plasmodium berghei [2] = test: Antimalarial activity against Plasmodium berghei ANKA infected in C57BL/6 mouse assessed as host survival at 15 mg/kg, po administered 24 hrs post-infection (reference value: 6.8 days); type: functional
Plasmodium berghei [3] = test: Antimalarial activity against Plasmodium berghei ANKA infected in C57BL/6 mouse assessed as host survival at 18 mg/kg, po administered 24 hrs post-infection (reference value: 6.8 days); type: functional
Plasmodium berghei [4] = test: Antimalarial activity against Plasmodium berghei ANKA infected in C57BL/6 mouse assessed as decrease in parasitemia at 15 mg/kg, po administered 24 hrs post-infection measured after 3 days by Giemsa microscopy relative to vehicle treated control; type: functional; parameters: scale not given: the % may be the effect or the level left
Procedure, shortened: (§1)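 Male C57BL/6J mice, 5 weeks old, about 20 g, infected i.p. on day 0 with 5 × 10⁷ P. berghei ANKA-parasitized erythrocytes. At 24 h post-infection, four mice per group received one oral dose in 7:3 Tween 80:ethanol diluted in water: trioxane 6 mg/kg plus mefloquine HCl 18 mg/kg, or trioxane 7.5 mg/kg plus mefloquine HCl 15 mg/kg. Untreated infected controls were included. Blood parasitemia was read by Giemsa microscopy.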

Plasmodium berghei [5] = test: Antimalarial activity against Plasmodium berghei ANKA infected in C57BL/6 mouse assessed as decrease in parasitemia at 18 mg/kg, po administered 24 hrs post-infection measured after 3 days by Giemsa microscopy relative to vehicle treated control; type: functional; parameters: scale not given: the % may be the effect or the level left; procedure, shortened: as §1

CSc1cc(NC(=O)CC[C@H]2O[C@@H]3O[C@@]4(C)CC[C@H]5[C@H](C)CC[C@@H]([C@H]2C)[C@@]35OO4)cc(SC)c1
Survival (Plasmodium berghei [1]): 7.5 days | EC50 (Plasmodium falciparum): 6.5 nM | Activity (Mus musculus): Non-toxic

O[C@@H](c1cc(C(F)(F)F)nc2c(C(F)(F)F)cccc12)[C@H]1CCCCN1 (relative stereo) [(S,R)-MEFLOQUINE]
Survival (Plasmodium berghei [2]): 15.5 days | Survival (Plasmodium berghei [3]): 19.8 days | Activity (Plasmodium berghei [4]): >99.9% | Activity (Plasmodium berghei [5]): >99.9%

C[C@H]1[C@@H](CCC(=O)Nc2cccc([S@@+](C)[O-])c2)O[C@@H]2O[C@@]3(C)CC[C@H]4[C@H](C)CC[C@@H]1[C@@]24OO3
EC50 (Plasmodium falciparum): 29 nM

CCCCN(CCCC)CC(O)c1cc(Cl)cc2c1-c1ccc(Cl)cc1/C2=C/c1ccc(Cl)cc1 (stereo not given) [LUMEFANTRINE]
Activity (Plasmodium berghei [5]): >99.9%

C[C@H]1[C@@H](CCC(=O)Nc2cccc([S@+](C)[O-])c2)O[C@@H]2O[C@@]3(C)CC[C@H]4[C@H](C)CC[C@@H]1[C@@]24OO3
EC50 (Plasmodium falciparum): 23 nM

C[C@@H]1CC[C@H]2[C@@H](C)C(=O)O[C@@H]3O[C@@]4(C)CC[C@@H]1[C@]32OO4 [ARTEMISININ]
EC50 (Plasmodium falciparum): 10 nM

CSc1cccc(NC(=O)CC[C@H]2O[C@@H]3O[C@@]4(C)CC[C@H]5[C@H](C)CC[C@@H]([C@H]2C)[C@@]35OO4)c1
Survival (Plasmodium berghei [1]): 15 days | EC50 (Plasmodium falciparum): 9.1 nM | Activity (Mus musculus): Non-toxic

C[C@H]1[C@@H](CCC(=O)Nc2cccc(S(C)(=O)=O)c2)O[C@@H]2O[C@@]3(C)CC[C@H]4[C@H](C)CC[C@@H]1[C@@]24OO3
EC50 (Plasmodium falciparum): 21 nM

From ChEMBL document CHEMBL1944586, “Malaria-infected mice are completely cured by one 6 mg/kg oral dose of a new monomeric trioxane sulfide combined with mefloquine” (J Med Chem, 2012)
